According to ChEMBL document CHEMBL1123966, “Ring-substituted [1,2-bis(4-hydroxyphenyl)ethylenediamine]dichloroplatinum (II) complexes: compounds with a selective effect on the hormone-dependent mammary carcinoma” (1988):

How the values were obtained:
MCF7S [1] = test: Cell growth inhibition in hormone dependent MCF 7 breast cancer cells; type: functional, cell-based; conditions: Homo sapiens
MCF7S [2] = test: Incorporation of [3H]- thymidine in hormone dependent MCF-7 breast cancer cells; type: functional, cell-based; conditions: Homo sapiens
MDA-MB-231 [3] = test: Incorporation of [3H]- thymidine into hormone independent MDA-MB-231 breast cancer cells; type: functional, cell-based; conditions: Homo sapiens
MDA-MB-231 [4] = test: Cell growth inhibition in hormone independent MDA-MB-231 breast cancer cells; type: functional, cell-based; conditions: Homo sapiens
MDA-MB-231 [5] = test: Incorporation of [3H]- thymidine in hormone independent MDA-MB-231 breast cancer cells; type: functional, cell-based; conditions: Homo sapiens
[6] = Cell growth inhibition MXT-ER- breast cancer cells at a dose of 11.3 mg/kg; type: functional, organism-based; parameters: dose 11.3 mg/kg; conditions: Mus musculus, Cancer cell lines
Outline: (§1)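 Hormone-independent MXT mammary carcinoma (ER−) in mice. Equimolar doses (2 × 10⁻⁵ M/kg) were given sc three times a week (Mon, Wed, Fri) in polyethylene glycol 400/H₂O (1:1), or in olive oil for some agents. Median tumor area was measured at the end of a 2-week therapy and expressed as T/C %.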

[7] = Cell growth inhibition MXT-ER+ breast cancer cells at a dose of 11.3 mg/kg; type: functional, organism-based; parameters: dose 11.3 mg/kg; conditions: Mus musculus, Cancer cell lines
Outline: (§2)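 Hormone-dependent MXT mammary carcinoma (ER+) model. Equimolar doses (2 × 10⁻⁵ M/kg) were given sc three times weekly (Mon, Wed, Fri) as a solution or suspension in polyethylene glycol 400/H₂O (1:1); some agents were given in olive oil. Median tumor weight was taken at the end of 6 weeks of therapy and given as T/C %. Significance was tested by the Wilcoxon-Mann-Whitney U test.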

Mus musculus [8] = test: Median tumor weight of MXT (mammary carcinoma) ER+ determined at the end of 6 week therapy at a dose of 11.3 mg/kg; type: functional, organism-based; parameters: dose 11.3 mg/kg; outline: as §2
Mus musculus [9] = organism: Mus musculus; test: Uterotrophic effect in BDF1 mouse measured as([weight of uterus (mg)/body weight (g)] *100); type: functional
Outline: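 Female BDF1 mice carrying MXT ER+ mammary carcinoma were dosed in olive oil, sc, three times a week, for 6 weeks. At the end of therapy, uterotropic effect = [uterus dry weight (mg)/body weight (g)] × 100, given as mean ± SD and as T/C % versus control. Significance was by the U test.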

Mus musculus [10] = test: Uterotrophic effect in BDF1 mouse at a dose of 11.3 mg/kg; type: functional, organism-based; parameters: dose 11.3 mg/kg; conditions: Uterus
Outline: (§3)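 Uterus of BDF1 mice in the MXT ER+ study. Equimolar dosing at 2 × 10⁻⁵ M/kg, sc in PEG 400/H₂O 1:1 three times a week (Mon/Wed/Fri). Uterine response = [uterus dry weight (mg)/body weight (g)] × 100, determined after 6 weeks of therapy; U test.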

[11] = Cell growth inhibition MXT-ER+ breast cancer cells at a dose of 12.9 mg/kg; type: functional, organism-based; parameters: dose 12.9 mg/kg; conditions: Mus musculus, Cancer cell lines; outline: as §2
Mus musculus [12] = test: Median tumor weight of MXT (mammary carcinoma) ER+ determined at the end of 6 week therapy at a dose of 12.9 mg/kg; type: functional, organism-based; parameters: dose 12.9 mg/kg
Outline: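 BDF1 mice with hormone-dependent MXT mammary carcinoma (ER+). Equimolar dosing at 2 × 10⁻⁵ M/kg, given sc in olive oil three times a week (Mon/Wed/Fri) for 6 weeks. Median tumor weight was taken at the end of therapy and compared with controls by the Wilcoxon–Mann–Whitney U test.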

[13] = Cell growth inhibition MXT-ER- breast cancer cells at a dose of 12.9 mg/kg; type: functional, organism-based; parameters: dose 12.9 mg/kg; conditions: Mus musculus, Cancer cell lines; outline: as §1
Mus musculus [14] = test: Uterotrophic effect in BDF1 mouse at a dose of 12.9 mg/kg; type: functional, organism-based; parameters: dose 12.9 mg/kg; conditions: Uterus
Outline: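 Uterus of BDF1 mice in the MXT ER+ study. Equimolar dosing at 2 × 10⁻⁵ M/kg, sc in olive oil three times a week (Mon/Wed/Fri). Uterine response = [uterus dry weight (mg)/body weight (g)] × 100, determined at the end of the 6-week therapy; U test.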

[15] = Cell growth inhibition MXT-ER- breast cancer cells at a dose of 10.9 mg/kg; type: functional, organism-based; parameters: dose 10.9 mg/kg; conditions: Mus musculus, Cancer cell lines; outline: as §1
[16] = Cell growth inhibition MXT-ER+ breast cancer cells at a dose of 10.9 mg/kg; type: functional, organism-based; parameters: dose 10.9 mg/kg; conditions: Mus musculus, Cancer cell lines; outline: as §2
Mus musculus [17] = test: Median tumor weight of MXT (mammary carcinoma) ER+ determined at the end of 6 week therapy at a dose of 10.9 mg/kg; type: functional, organism-based; parameters: dose 10.9 mg/kg; outline: as §2
Mus musculus [18] = test: Uterotrophic effect in BDF1 mouse at a dose of 10.9 mg/kg; type: functional, organism-based; parameters: dose 10.9 mg/kg; conditions: Uterus; outline: as §3
[19] = Cell growth inhibition of MXT-ER+ breast cancer cells at a dose of 13.4 mg/kg; type: functional, organism-based; parameters: dose 13.4 mg/kg; conditions: Mus musculus, Cancer cell lines; outline: as §2
Mus musculus [20] = test: Median tumor weight of MXT ER+ determined at the end of 6 week therapy at a dose of 13.4 mg/kg; type: functional, organism-based; parameters: dose 13.4 mg/kg
Outline: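 BDF1 mice with hormone-dependent MXT mammary carcinoma (ER+). Equimolar dosing at 2 × 10⁻⁵ M/kg, given sc three times a week (Mon/Wed/Fri) for 6 weeks as a solution or suspension in PEG 400/H₂O 1:1. Median tumor weight was taken at the end of therapy; U test (Wilcoxon, Mann, Whitney).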

[21] = Cell growth inhibition of MXT-ER- breast cancer cells at a dose of 13.4 mg/kg; type: functional, organism-based; parameters: dose 13.4 mg/kg; conditions: Mus musculus, Cancer cell lines; outline: as §1
Mus musculus [22] = test: Uterotrophic effect in BDF1 mouse at a dose of 13.4 mg/kg; type: functional, organism-based; parameters: dose 13.4 mg/kg; conditions: Uterus; outline: as §3

With meso-2-PtCl2(2-6-(CH3)2) the ED50 (MCF7S [1]) was 3100 nM, the T/C (MCF7S [1]) was 17% and the ED50 (MCF7S [2]) was 900 nM. For the same substance, the T/C (MCF7S [2]) was 4%, the ED50 (MDA-MB-231 [3]) was 2700 nM and the ED50 (MDA-MB-231 [4]) was 2700 nM. For the same substance, the T/C (MDA-MB-231 [4]) was 34%, the T/C (MDA-MB-231 [5]) was 28% and the T/C [6] was 63%. For the same substance, the T/C [7] was 9%, the Med tumor weight (Mus musculus [8]) was 40 mg and the Effect (Mus musculus [9]) was 86.6. It also gave a T/C (Mus musculus [10]) of 96%.
meso-3-PtCl2(2-CF3) showed an ED50 (MCF7S [1]) of 5100 nM, a T/C (MCF7S [1]) of 61% and an ED50 (MCF7S [2]) of 2200 nM. For the same substance, the T/C (MCF7S [2]) was 27%, the ED50 (MDA-MB-231 [4]) was 4000 nM and the T/C (MDA-MB-231 [4]) was 46%. The ED50 (MDA-MB-231 [5]) was 3200 nM, the T/C (MDA-MB-231 [5]) was 36% and the T/C [11] was 78%. The Med tumor weight (Mus musculus [12]) was 422 mg, the T/C [13] was 72% and the Effect (Mus musculus [9]) was 70.9. The T/C (Mus musculus [14]) was 100%.
meso-4-PtCl2(2-F) showed an ED50 (MCF7S [1]) of 4800 nM, a T/C (MCF7S [1]) of 49% and an ED50 (MCF7S [2]) of 1500 nM. The T/C (MCF7S [2]) was 16%, the ED50 (MDA-MB-231 [3]) was 900 nM and the ED50 (MDA-MB-231 [4]) was 1500 nM. The T/C (MDA-MB-231 [4]) was 21%, the T/C (MDA-MB-231 [5]) was 12% and the T/C [15] was 60%. It also gave a T/C [16] of 30%, a Med tumor weight (Mus musculus [17]) of 143 mg and an Effect (Mus musculus [9]) of 89.9. For the same substance, the T/C (Mus musculus [18]) was 100%.
meso-7-PtCl2(2-Br) gave an ED50 (MCF7S [1]) of 3100 nM, a T/C (MCF7S [1]) of 30% and an ED50 (MCF7S [2]) of 1400 nM. For the same substance, the T/C (MCF7S [2]) was 15%, the ED50 (MDA-MB-231 [3]) was 1200 nM and the ED50 (MDA-MB-231 [4]) was 4300 nM. The T/C (MDA-MB-231 [4]) was 43%, the T/C (MDA-MB-231 [5]) was 13% and the T/C [19] was 12%. The Med tumor weight (Mus musculus [20]) was 57 mg, the T/C [21] was 65% and the Effect (Mus musculus [9]) was 89.3. The T/C (Mus musculus [22]) was 99%.
